# Source: ChEMBL document CHEMBL2093137, “WHO-TDR NTD Screening”
# Key:
# [1] = WHO-TDR: Cytotoxicity; type: toxicity, cell-based; details: human, MRC5 cells
# Plasmodium falciparum K1 = assay: WHO-TDR: Malaria; type: functional, organism-based, Homo sapiens; details: Erythrocyte
# In short: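 Previously published standard procedures, including a reference drug as positive control, were used to screen whole Plasmodium falciparum K1 parasites inside human red blood cells. IC50 is the measure of antiplasmodial potency. The compounds were a 10,000-member diverse Life Chemicals library.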
# Trypanosoma cruzi = assay: WHO-TDR: Chagas disease; type: functional, organism-based, Homo sapiens; details: MRC5
# In short: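 A diverse library of 10,000 compounds from Life Chemicals, filtered for drug-likeness and reactive groups, was screened against intracellular amastigotes of Trypanosoma cruzi Tulahuen CL2 beta-galactosidase strain. The parasites were grown in MRC-5SV2 human lung fibroblast host cells, and a reference drug served as positive control under previously published standard procedures. Antiparasitic potency is given as IC50.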
# [2] = tested on: Trypanosoma brucei brucei; assay: WHO-TDR: Human African Trypanosomiasis (HAT); type: functional, organism-based; details: Squib-427
# In short: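 In this whole-organism screen, the target was the bloodstream form of Trypanosoma brucei, strain Squib 427. A diverse set of 10,000 compounds from Life Chemicals, previously filtered for drug-likeness and reactive groups, was assayed by standard published procedures using reference drugs as positive controls. Each value is an IC50 for antiparasitic potency.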
# Leishmania infantum = assay: WHO-TDR: Leishmaniasis; type: functional, organism-based, Mus musculus; details: Macrophage
# In short: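 Intracellular amastigotes of Leishmania infantum MHOM/MA(BE)/67, hosted in murine peritoneal macrophages, were exposed to compounds from a 10,000-member diverse library supplied by Life Chemicals. The library had been filtered for drug-likeness and reactive groups. The reported IC50 expresses antiparasitic potency.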
# Schistosoma mansoni = assay: WHO-TDR: Schistosomiasis; type: functional; design: concentration or dose not given beside the values
# In short: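 Percent inhibition and IC50 describe activity against whole Schistosoma mansoni worms of the Puerto Rican strain, tested as larvae and/or adults. The compounds screened were a diverse set of 10,000 from Life Chemicals, filtered for drug-likeness and reactive groups. Testing followed previously published standard procedures, with a reference drug as positive control.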
# Onchocerca ochengi [3] = assay: (§1) WHO-TDR: Onchocerciasis; type: functional; design: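 at 12.5 µM on microfilariae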
# In short: (§2)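 Percent inhibition and IC50 describe activity against microfilariae of Onchocerca ochengi or Onchocerca lienalis, used as animal-pathogen substitutes for the human parasite. The compounds tested made up a 10,000-member diverse library from Life Chemicals.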
# Onchocerca ochengi [4] = assay: as §1; type: functional; design: concentration or dose not given beside the values; in short: as §2; remark: listed apart in the source
IC50 (Plasmodium falciparum K1) [µg/mL],IC50 [2] [µg/mL],IC50 (Leishmania infantum) [µg/mL],SMILES,IC50 [1] [µg/mL],IC50 (Trypanosoma cruzi) [µg/mL],% Inhibition (Schistosoma mansoni) [%],% Inhibition (Onchocerca ochengi [3]) [%],% Inhibition (Onchocerca ochengi [4]) [%]
5.1,0.43,3.38,CN1CCc2cc(C(CNC(=O)COc3ccc(Cl)cc3Cl)N3CCCC3)ccc21 (stereo not given),11.6,4.36,0,50,0
1.47,> 12.4,4.03,CN1CCN(C(CNC(=O)c2ccc(F)c(F)c2)c2ccc3c(c2)CCN3C)CC1 (stereo not given),3.34,> 12.4,0,100,0
3.56,4.14,1.9,CN1CCN(C(CNC(=O)COc2ccccc2F)c2ccc3c(c2)CCN3C)CC1 (stereo not given),> 12.8,> 12.8,0,0,0
> 12.8,0.411,4.16,CN1CCCc2cc(C(CNC(=O)COc3ccc(Cl)cc3)N3CCCC3)ccc21 (stereo not given),> 12.8,4.46,25,0,0
> 12.7,> 12.7,> 12.7,CN1CCCc2cc(C(CNC(=O)c3ccc4c(c3)OCO4)N3CCOCC3)ccc21 (stereo not given),11.2,4.94,0,100,0
> 11.5,3.68,> 11.5,CN1CCCc2cc(C(CNC(=O)c3cccs3)N3CCCCC3)ccc21 (stereo not given),> 11.5,10.4,0,100,0
> 12.6,4.04,4.09,C=CCN1C(=O)C(C)(C)COc2cc(NS(=O)(=O)c3ccccc3Cl)ccc21,> 12.6,4.05,0,100,0
> 11.8,3.72,> 11.8,C=CCN1C(=O)C(C)(C)COc2cc(NS(=O)(=O)C3CCCCC3)ccc21,> 11.8,8.42,0,100,60
> 13.3,4.27,> 13.3,CCCN1C(=O)C(C)(C)COc2cc(NS(=O)(=O)c3c(C)c(C)cc(C)c3C)ccc21,> 13.3,3.55,0,100,0
> 12.5,4.62,> 12.5,CCCN1C(=O)C(C)(C)COc2cc(NS(=O)(=O)Cc3ccc(C)cc3)ccc21,> 12.5,> 12.5,0,100,60
> 14.4,4.62,> 14.4,CC(C)CN1C(=O)C(C)(C)COc2cc(NS(=O)(=O)c3ccccc3Br)ccc21,> 14.4,4.3,0,100,0
> 11.4,> 11.4,> 11.4,CN1C(=O)C(C)(C)COc2ccc(NS(=O)(=O)c3ccccc3F)cc21,> 11.4,> 11.4,0,100,0
> 13.3,> 13.3,> 13.3,C=CCN1C(=O)C(C)(C)COc2ccc(NS(=O)(=O)c3ccc4c(c3)OCCO4)cc21,> 13.3,> 13.3,0,100,0
> 13.2,> 13.2,4.28,C=CCN1C(=O)C(C)(C)COc2ccc(NS(=O)(=O)c3ccc4c(c3)CCCC4)cc21,> 13.2,11.4,0,100,0
> 11.4,3.08,3.69,CCc1ccc(S(=O)(=O)Nc2ccc3c(c2)NC(=O)C(C)(C)CO3)s1,> 11.4,3.45,0,100,60
3.66,6.82,> 9.37,CC(C)S(=O)(=O)Nc1ccc2c(c1)NC(=O)C(C)(C)CO2,> 9.37,3.93,0,100,0
> 11.9,6.16,> 11.9,CC1(C)COc2ccc(NS(=O)(=O)c3cccc4ccccc34)cc2NC1=O,> 11.9,> 11.9,0,100,0
> 11.8,3.89,> 11.8,Cc1ccc(Cl)cc1S(=O)(=O)Nc1ccc2c(c1)NC(=O)C(C)(C)CO2,> 11.8,3.95,0,100,0
> 13.3,> 13.3,> 13.3,O=C(Cc1csc(NS(=O)(=O)c2ccc(Cl)cc2)n1)Nc1ccc(F)c(F)c1,> 13.3,> 13.3,0,100,0
> 11.4,> 11.4,> 11.4,CCOC(=O)c1ccccc1NC(=O)CSc1ncc(-c2ccccc2)[nH]1,> 11.4,> 11.4,0,100,0
> 10.5,> 10.5,> 10.5,O=C(CSc1ncc(-c2ccccc2)[nH]1)N1CCCc2ccccc21,> 10.5,> 10.5,0,100,0
> 12.4,> 12.4,> 12.4,O=C(CSc1ncc(-c2ccccc2)[nH]1)Nc1cc(C(F)(F)F)ccc1Cl,> 12.4,> 12.4,0,100,0

SMILES,IC50 (Plasmodium falciparum K1) [µg/mL],IC50 [2] [µg/mL],IC50 (Leishmania infantum) [µg/mL],IC50 [1] [µg/mL],IC50 (Trypanosoma cruzi) [µg/mL],% Inhibition (Schistosoma mansoni) [%],% Inhibition (Onchocerca ochengi [3]) [%],% Inhibition (Onchocerca ochengi [4]) [%]
CCc1ccc2nc(N(CCN(CC)CC)C(=O)Cc3ccc4c(c3)OCO4)sc2c1,4.52,0.457,7.4,> 14.3,3.61,0,0,0
CCN(CC)CCN(C(=O)Cc1ccc2c(c1)OCO2)c1nc2c(C)cc(C)cc2s1,4.32,0.452,7.4,11.2,4.58,0,0,0
CCN(CC)CCN(C(=O)Cc1ccc2c(c1)OCO2)c1nc2c(C)c(C)ccc2s1,8.03,0.452,> 14.3,> 14.3,9.51,0,0,0
